Assay outcomes: PubChem, several laboratories
Sampled rows, rich in hits. Any-hit rate of the full collection: about 5.4%.
E coli WT exp: blocks growth of wild type E. coli BW25113 | OD600 absorbance | 98,000 tested, 0.15% active | growth inhibition, % at 100 µM | AID 710;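 active = growth inhibition above about 50% at one test dose, limit read from the data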;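 also: growth measured after 20 h incubation at 37 °C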
PostGolgi ctrl: inhibits growth of the yeast control strain | efflux-deficient yeast background strain, growth absorbance A615, 16 h | inhibition, % at 10 µM | 98,000 tested, 5% active | AID 738
PostGolgi yeast: growth inhibition of a yeast mutant, post-Golgi transport screen; post-Golgi transport phenotypic cell assay; inhibition, % at 10 µM; 98,000 tested, 0.9% active;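 also: yeast cells grown in 1536-well plates; yeast grown about 18 h at 30C before absorbance read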
tolC growth inh: growth inhibitors of E. coli BW25113 tolC mutant; 65,000 tested, 2.2% active; growth inhibition, % at 10 µM (by protocol); OD615;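 active = growth inhibition at or above a cutoff equal to the mean over every tested compound plus 3 SD, cut at about 60% in these data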;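 also: growth measured after 20 h incubation at 37 °C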
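Test system: E. coli BW25113 ΔtolC::kan bacteria; incubation: 37 °C, 20 h exposure; medium: LB broth supplemented with 50 µg/mL kanamycin; read-out basis: percent growth inhibition; signal: A615 absorbance measurement; compound: 10 µM final, single dose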
PLAP activator: activators of human placental alkaline phosphatase | 96,000 tested, 1.2% active | purified PLAP enzyme, luminescent substrate read-out; active compounds read high | activation fold at 20 µM | AID 696; in the data active = activation fold above about 2
HePTP inh: human HePTP phosphatase inhibition; 110,000 tested, 0.64% active; AID 521; P35236; inhibition, % at 20 µM; recombinant HePTP phosphatase activity, OD absorbance; in the data active = inhibition above about 50%
Target sequence (P35236 whole entry, looked up): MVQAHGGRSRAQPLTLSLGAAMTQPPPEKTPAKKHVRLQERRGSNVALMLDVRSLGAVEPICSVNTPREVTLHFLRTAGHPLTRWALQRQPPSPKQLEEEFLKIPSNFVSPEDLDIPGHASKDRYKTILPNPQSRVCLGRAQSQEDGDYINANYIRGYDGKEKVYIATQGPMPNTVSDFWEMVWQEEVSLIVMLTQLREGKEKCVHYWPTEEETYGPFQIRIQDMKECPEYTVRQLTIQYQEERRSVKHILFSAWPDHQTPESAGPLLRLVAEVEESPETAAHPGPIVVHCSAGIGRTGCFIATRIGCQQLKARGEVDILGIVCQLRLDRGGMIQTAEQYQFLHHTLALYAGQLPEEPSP
Hits are given with their value; 0 = inactive; - = not tested or not shown. Rule as the data show it, unless noted: active = inhibition above about 30%; inactive = the rest.

SMILES | E coli WT exp | PostGolgi ctrl | PostGolgi yeast | tolC growth inh | PLAP activator | HePTP inh
CC(=O)NS(=O)(=O)c1cccnc1Nc1cccc(Cl)c1 | 0 | 0 | 0 | - | 0 | -
O=C(O)CCCC(=O)Nc1ccc(C(=O)NCc2cccnc2)cc1 | 0 | 36.3 | 0 | 0 | 0 | 0
Cc1cc(C)cc(N2C(=O)CC(n3ccnc3)C2=O)c1 (stereo unspecified) | 0 | 32 | 0 | 0 | 0 | 0
O=S(=O)(Nc1cccc(-c2cn3ccsc3n2)c1)c1ccc(F)cc1 | 0 | 40 | 0 | 0 | 0 | 0
CN(Cc1ccccc1)Cc1nc2c(c(=O)n(C)c(=O)n2C)n1Cc1ccccc1Cl | 0 | 40 | 0 | 0 | 0 | 0
Nc1ccc2nc(-c3ccccc3)sc2c1 | 0 | 0 | 0 | - | 0 | -
CCOc1ccc(C2C=C(c3ccc(C)cc3)Nc3nnnn32)cc1 (stereo unspecified) | 0 | 0 | 0 | 0 | 0 | 0
CCOc1ccc(C(=O)NCc2cccnc2)cc1 | 0 | 0 | 0 | 0 | 0 | 0
O=c1cc(-c2ccccc2)nc(N2CCN(Cc3ccccc3)CC2)[nH]1 | 0 | 39 | 0 | 0 | 0 | 0
Cc1cc(C)c(C)c(OCCOCCN2CCOCC2)c1 | 0 | 0 | 0 | 0 | 0 | 0
CCCc1ccc(-c2cc(C(=O)N/N=C/c3ccc([N+](=O)[O-])o3)c3ccccc3n2)cc1 | 0 | 31.8 | 0 | - | 0 | -
CSc1nc2nccc(-c3ccc(Oc4ccccc4)cc3)n2n1 | 0 | 33 | 0 | - | 0 | -
O=C(Cc1ccc(Br)cc1)Nc1ccc(Cl)c([N+](=O)[O-])c1 | - | - | - | - | - | 0
CCn1c(NN)nc2sc3c(c2c1=O)CCC3 | 0 | 0 | 0 | - | 0 | -
Cc1ccccc1C(=O)NNC(=O)Cc1ccccc1 | 0 | 0 | 0 | - | 2 | 0
O=c1c2ccccc2n(Cc2ccc(F)cc2)c(=O)n1C1CCCC1 | 0 | 0 | 0 | 76 | 0 | 0
CCOC(=O)c1cnn(-c2ncnc3sc(CC)cc23)c1N | - | - | - | 0 | 0 | 0
O=S(=O)(c1ccc2nc(COc3ccccc3)[nH]c2c1)N1CCOCC1 | 0 | 0 | 0 | 0 | 2 | 0
O=C(C1CCN(CCCc2ccccc2)CC1)N1CCCCC1 | 0 | 0 | 0 | - | 0 | -
Cc1cc(N2CCN(c3nc4ccccc4s3)CC2)n2ncnc2n1 | 0 | 0 | 0 | 0 | 0 | 0
O=C(NCc1cccs1)C1CCN(S(=O)(=O)c2cccc3nsnc23)CC1 | 0 | 0 | 0 | 0 | 0 | 0
c1nnc(NC2=NCCC2)s1 | 0 | 0 | 0 | - | 0 | -
O=S(=O)(c1ccc2c(c1)N(Cc1ccc(Cl)cc1)C1CCCN21)N1CCOCC1 (stereo unspecified) | 0 | 0 | 0 | - | 0 | -
O=C(O)CCCc1nc(-c2ccccc2)no1 | 0 | 0 | 0 | 0 | 0 | 0
CCOC(=O)N1CCC(N2Cc3cccc(C(=O)Nc4ccc(OC)c(OC)c4)c3C2=O)CC1 | 0 | 37 | 0 | 0 | 0 | 0
SMILES | E coli WT exp | PostGolgi ctrl | PostGolgi yeast | tolC growth inh | PLAP activator | HePTP inh
CCCC1(C(=O)OC)NC(c2cccc(F)c2)C2C(=O)N(CC)C(=O)C21 (stereo unspecified) | 0 | 0 | 0 | 0 | 0 | 0
Cn1c(NCc2ccccc2)cc(=O)n(C)c1=O | 0 | 0 | 0 | 0 | 0 | 0
CCC(CC)C(=O)NCCc1cc2ccc(OC)cc2[nH]c1=O | 0 | 0 | 0 | 0 | 0 | 0
COc1ccc(OC)c(C(=O)COC(=O)CNC(=O)C2CCCCC2)c1 | 0 | 0 | 0 | 0 | 0 | 0
CN(Cc1nc(-c2cccnc2)no1)S(=O)(=O)c1ccc2ccccc2c1 | 0 | 0 | 0 | 0 | 0 | 0
CCc1nc(N2CCCCC2)c2oc3ccccc3c2n1 | 0 | 0 | 0 | 100 | 0 | 0
COc1ccccc1N1C(=O)CC(Sc2nccc(C)n2)C1=O (stereo unspecified) | 0 | 0 | 0 | 0 | 0 | 0
CCCc1nnc(NC(=O)NCCN2C(=O)C3C4C=CC(C4)C3C2=O)s1 (stereo unspecified) | 0 | 0 | 0 | 0 | 0 | 0
Cc1ccc(C)c2[nH]c(=O)c(CCNC(=O)c3ccc(Br)o3)cc12 | - | - | - | 0 | - | 0
COCc1nnc(NC(=O)CCN2C(=O)c3ccccc3C2=O)s1 | 0 | 0 | 0 | - | 0 | -
Cc1c(C(=O)Nc2ccncc2)oc2c1C(=O)CC(C)(C)C2 | 0 | 0 | 0 | 0 | 0 | 0
C=CCN1C(=O)C(CC(=O)Nc2ccc(C)cc2)SC1=Nc1c(C)n(C)n(-c2ccccc2)c1=O (stereo unspecified) | 0 | 0 | 0 | - | 2.1 | -
O=C(Cc1ccc(F)cc1)Nc1cccc2ccccc12 | - | - | - | - | - | 103
CCCc1nc(SC2CCCC2)c2c(=O)n(C)c(=O)n(C)c2n1 | 0 | 0 | 0 | 84 | 0 | 0
CCOc1ccc(S(=O)(=O)Nc2cccnc2)c2ccccc12 | - | - | - | - | - | 0
Cc1ccc(SCc2[nH]nc3c2C2(C(=O)Nc4ccc(F)cc42)C(C#N)=C(N)O3)cc1 (stereo unspecified) | 0 | 0 | 0 | - | 2 | -
O=C(c1ccccc1Cl)N1CCN(c2ccccn2)CC1 | 0 | 0 | 0 | 0 | 0 | 0
CCCCN(C(=O)Nc1ccc(Cl)cc1)C1CCN(C(C)=O)CC1 | 0 | 0 | 0 | - | 0 | -
Cc1nnc(NC(=O)c2sc3ccccc3c2Cl)s1 | 0 | 54.0 | 0 | 0 | 0 | 0
COC(=O)C1=C(C)NC(=O)CC1c1cc2c(cc1Br)OCO2 (stereo unspecified) | 0 | 0 | 0 | 0 | 0 | 0
Cc1nc(NC(C)c2ccccc2)c2oc3ccccc3c2n1 (stereo unspecified) | 0 | 74 | 0 | 0 | 0 | 0
CCOC(=O)N1CCN(CC(=O)Nc2c(C(=O)OC)[nH]c3ccc(Cl)cc23)CC1 | 0 | 0 | 0 | 86 | 0 | 0
O=C(CSc1nnc(CNC(=O)c2ccccc2F)o1)NCC1CCCO1 (stereo unspecified) | 0 | 0 | 0 | 0 | 0 | 0
CCOC(=O)c1sc(NC(=O)c2ccc(C)c([N+](=O)[O-])c2)c(C(=O)OCC)c1C | - | - | - | - | - | 0
CCOc1ccc(-c2[nH]ncc2Oc2cccc(OC)c2)c(O)c1 | 0 | 75 | 86 | 99 | 2.6 | 0
SMILES | E coli WT exp | PostGolgi ctrl | PostGolgi yeast | tolC growth inh | PLAP activator | HePTP inh
O=C(c1ccccc1)c1ccc2nc(-c3ccc(NC(=O)c4ccccc4Cl)cc3)[nH]c2c1 | - | - | - | - | - | 0
CCN(Cc1ccccc1)C(=O)CSc1nc(C)cc(C)c1C#N | 0 | 35 | 0 | 0 | 0 | 0
Cc1c(-c2ccc(Cl)cc2)[n+](=O)c2c(n1[O-])CCC2 | - | - | - | - | - | 0
CC(Sc1n[nH]c(N)n1)C(=O)C12CC3CC(CC(C3)C1)C2 (stereo unspecified) | 0 | 0 | 0 | - | 2 | -
CC(C)(C)c1ccc(-c2nnc(SCCN3C(=O)c4ccccc4C3=O)o2)cc1 | 0 | 33.4 | 0 | - | 0 | -
CCc1nc(N2CCN(Cc3ccc4c(c3)OCO4)CC2)c2oc3ccccc3c2n1 | 0 | 0 | 0 | - | 0 | -
CCOC(=O)N1CCN(c2c(NCCCOC(C)C)c(=O)c2=O)CC1 | 0 | 0 | 0 | 0 | 0 | 0
CC(C)(C)c1ccc(S(=O)(=O)/N=C2\C=CC(=O)C(Br)=C2)cc1 | - | - | - | - | - | 0
Cc1cc(C)nc(N(C#N)Cc2ccccc2)n1 | 0 | 0 | 0 | 0 | 0 | 0
CC1=C(C(=O)OC2CCCCCCC2)C(c2cc3c(cc2Br)OCO3)CC(=O)N1 (stereo unspecified) | 0 | 43 | 0 | - | 0 | -
Cc1ccsc1C(=O)Nc1ccc(C(=O)O)cc1 | 0 | 0 | 0 | 0 | 0 | 0
CCn1cc(C(=O)NCc2ccccc2)c(=O)c2cc(F)c(N3CCN(C(=O)c4ccco4)CC3)cc21 | 0 | 0 | 0 | - | 0 | -
